Test results taken from ChEMBL document CHEMBL1806390, “Synthesis and biological evaluation of naphthyl phenyl ethers (NPEs) as novel nonnucleoside HIV-1 reverse transcriptase inhibitors” (Bioorg Med Chem, 2011).

Columns and labels:
[1] = tested on: Human immunodeficiency virus 1; assay: Antiviral activity against 0.06 MOI Human immunodeficiency virus 1 IIIB infected in C8166 cells assessed as reduction in virus-induced cytopathic effect after 3 days by syncytium reduction assay; assay type: functional, organism-based; details: C8166, 72 h
Procedure, shortened: (§1)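 C8166 cells (4 × 10^5/mL) infected at MOI 0.06 in presence of serial compound dilutions; AZT as drug control. Cultured 3 days at 37 °C, syncytia (multinucleated giant cells) counted under inverted microscope; EC50 = concentration blocking syncytium formation by 50%. Mean of at least two separate experiments.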

[2] = tested on: Human immunodeficiency virus 1; assay: Antiviral activity against 0.06 MOI Human immunodeficiency virus 1 IIIB A17 harboring reverse transcriptase K103N and Y181C double mutant infected in C8166 cells assessed as reduction in virus-induced cytopathic effect after 3 days by syncytium reduction assay; assay type: functional, organism-based; details: Human immunodeficiency virus 1, IIIB A17, C8166, 72 h
Procedure, shortened: as §1, with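 “infected with HIV-1 IIIB A17 (K103N+Y181C)” for “infected”, “graded” for “serial”, “concentrations;” for “dilutions;”, “AZT” for “AZT as”, “as” for “=”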

[3] = tested on: Human immunodeficiency virus 2; assay: Antiviral activity against Human immunodeficiency virus 2 ROD infected in C8166 cells assessed as reduction in virus-induced cytopathic effect after 3 days by syncytium reduction assay; assay type: functional, organism-based; details: Human immunodeficiency virus 2, ISOLATE ROD, C8166, 72 h; procedure, shortened: as §1
[4] = Cytotoxicity against human C8166 cells by MTT assay; assay type: cell-based
Procedure, shortened: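 MTT colorimetric assay on C8166 cells, absorbance read at 570/630 nm; CC50 (concentration reducing viable cells by 50%) taken from dose-response curve. Mean of at least two separate experiments.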

[5] = Selectivity index, ratio of CC50 for human C8166 cells to EC50 for wild type HIV1 IIIB infected in C8166 cells; assay type: toxicity, cell-based; details: read-out: Ratio CC50/EC50
Procedure, shortened: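 SI computed as CC50 (MTT, C8166 cells) divided by EC50 against HIV-1 IIIB from syncytium reduction in C8166 cells at MOI 0.06, 3 days at 37 °C.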

**Q.** With `Cc1cc(S(N)(=O)=O)ccc1NC(=O)COc1ccc(F)cc1Oc1cccc2ccccc12` as the compound, how does the EC50 [1] read?
**A.** 0.137 µM

**Q.** What about the EC50 [2] of the same compound?
**A.** 1.68 µM

**Q.** And the EC50 [3]?
**A.** 17 µM

**Q.** What about the CC50 [4] of the same compound?
**A.** 33.1 µM

**Q.** And the selectivity ratio [5]?
**A.** 240

**Q.** Which EC50 [1] does the source give for `Cc1cc(S(N)(=O)=O)ccc1NC(=O)COc1ccc(F)cc1Oc1ccc2ccccc2c1` here?
**A.** 0.0455 µM

**Q.** And the EC50 [2]?
**A.** 3.29 µM

**Q.** And the EC50 [3]?
**A.** 96.6 µM

**Q.** What about the CC50 [4] of the same compound?
**A.** 68.5 µM

**Q.** What about the selectivity ratio [5] of the same compound?
**A.** 1510

**Q.** For `Cc1cc(S(N)(=O)=O)ccc1NC(=O)COc1ccc(Cl)cc1Oc1ccc2ccccc2c1`, which EC50 [1] is on record?
**A.** 0.0791 µM

**Q.** And the EC50 [2]?
**A.** 1.79 µM

**Q.** What about the EC50 [3] of the same compound?
**A.** 27.3 µM

**Q.** What about the CC50 [4] of the same compound?
**A.** 119 µM

**Q.** And the selectivity ratio [5]?
**A.** 1500

**Q.** With `Cc1cc(S(N)(=O)=O)ccc1NC(=O)COc1ccc(Cl)cc1Oc1ccc2cc(Br)ccc2c1` as the compound, how does the EC50 [1] read?
**A.** 0.244 µM

**Q.** And the EC50 [2]?
**A.** 2.49 µM

**Q.** What about the EC50 [3] of the same compound?
**A.** 20 µM

**Q.** What about the CC50 [4] of the same compound?
**A.** 31.3 µM

**Q.** And the selectivity ratio [5]?
**A.** 128

**Q.** With `Cc1cc(S(N)(=O)=O)ccc1NC(=O)COc1ccc(Cl)cc1Oc1ccc2ccccc2c1Cl` as the compound, how does the EC50 [1] read?
**A.** 0.169 µM

**Q.** What about the EC50 [2] of the same compound?
**A.** 1.73 µM

**Q.** What about the EC50 [3] of the same compound?
**A.** 13.3 µM

**Q.** And the CC50 [4]?
**A.** 40.7 µM

**Q.** What about the selectivity ratio [5] of the same compound?
**A.** 241

**Q.** Which EC50 [1] does the source give for `Cc1cc(S(N)(=O)=O)ccc1NC(=O)COc1ccc(Cl)cc1Oc1ccc2ccccc2c1Br` here?
**A.** 0.0879 µM

**Q.** And the EC50 [2]?
**A.** 1.34 µM

**Q.** What about the EC50 [3] of the same compound?
**A.** 137 µM

**Q.** And the CC50 [4]?
**A.** 48.1 µM

**Q.** And the selectivity ratio [5]?
**A.** 547

**Q.** With `Cc1cc(S(N)(=O)=O)ccc1NC(=O)COc1ccc(F)cc1Oc1cc2ccccc2cc1C` as the compound, how does the EC50 [1] read?
**A.** 0.14 µM

**Q.** And the EC50 [2]?
**A.** 1.09 µM

**Q.** And the EC50 [3]?
**A.** 126 µM

**Q.** What about the CC50 [4] of the same compound?
**A.** 66.9 µM

**Q.** What about the selectivity ratio [5] of the same compound?
**A.** 476

**Q.** For `Cc1cc(S(N)(=O)=O)ccc1NC(=O)COc1ccc(F)cc1Oc1ccc2cc(Br)ccc2c1`, which EC50 [1] is on record?
**A.** 0.181 µM

**Q.** And the EC50 [2]?
**A.** 1.77 µM

**Q.** And the EC50 [3]?
**A.** 96 µM

**Q.** What about the CC50 [4] of the same compound?
**A.** > 358 µM

**Q.** What about the selectivity ratio [5] of the same compound?
**A.** > 1970

**Q.** With `Cc1cc(S(N)(=O)=O)ccc1NC(=O)COc1ccc(F)cc1Oc1ccc2ccccc2c1C` as the compound, how does the EC50 [1] read?
**A.** 0.183 µM

**Q.** What about the EC50 [2] of the same compound?
**A.** 1.15 µM

**Q.** And the EC50 [3]?
**A.** 26.4 µM

**Q.** What about the CC50 [4] of the same compound?
**A.** 56.1 µM

**Q.** And the selectivity ratio [5]?
**A.** 306

**Q.** For `Cc1cc(S(N)(=O)=O)ccc1NC(=O)COc1ccc(F)cc1Oc1ccc2ccccc2c1Br`, which EC50 [1] is on record?
**A.** 0.0858 µM

**Q.** What about the EC50 [2] of the same compound?
**A.** 1.59 µM

**Q.** And the EC50 [3]?
**A.** 6.17 µM

**Q.** What about the CC50 [4] of the same compound?
**A.** 39.5 µM

**Q.** What about the selectivity ratio [5] of the same compound?
**A.** 460

**Q.** Which results are given for `Cc1cc(S(N)(=O)=O)ccc1NC(=O)COc1ccc(F)cc1Oc1ccc2cc(C#N)ccc2c1`?
**A.** EC50 [1]: 0.0388 µM; EC50 [2]: 1.02 µM; EC50 [3]: 166 µM; CC50 [4]: > 396 µM; selectivity ratio [5]: > 10200

**Q.** For `Cc1cc(S(N)(=O)=O)ccc1NC(=O)COc1ccc(F)cc1Oc1ccc2ccccc2c1Cl`, which EC50 [1] is on record?
**A.** 0.186 µM

**Q.** What about the EC50 [2] of the same compound?
**A.** 3.09 µM

**Q.** And the EC50 [3]?
**A.** 136 µM

**Q.** And the CC50 [4]?
**A.** 47.1 µM

**Q.** And the selectivity ratio [5]?
**A.** 254

**Q.** With `Cc1cc(S(N)(=O)=O)ccc1NC(=O)COc1ccc(F)cc1Oc1ccc2cc(Br)ccc2c1Cl` as the compound, how does the EC50 [1] read?
**A.** 0.1 µM

**Q.** And the EC50 [2]?
**A.** 1.2 µM

**Q.** And the EC50 [3]?
**A.** 11.5 µM

**Q.** And the CC50 [4]?
**A.** 195 µM

**Q.** And the selectivity ratio [5]?
**A.** 1950

**Q.** Which results are given for `Cc1cc(S(N)(=O)=O)ccc1NC(=O)COc1ccc(Cl)cc1Oc1ccc2cc(C#N)ccc2c1`?
**A.** EC50 [1]: 0.117 µM; EC50 [2]: 2.33 µM; EC50 [3]: > 383 µM; CC50 [4]: > 383 µM; selectivity ratio [5]: > 3290

**Q.** Which EC50 [1] does the source give for `Cc1cc(S(N)(=O)=O)ccc1NC(=O)COc1ccc(F)cc1Oc1ccc2cc(C#N)ccc2c1Br` here?
**A.** 0.0046 µM

**Q.** And the EC50 [2]?
**A.** 0.82 µM

**Q.** And the EC50 [3]?
**A.** 4.4 µM

**Q.** What about the CC50 [4] of the same compound?
**A.** 35.3 µM

**Q.** And the selectivity ratio [5]?
**A.** 7670

**Q.** For `Cc1cc(S(N)(=O)=O)ccc1NC(=O)COc1ccc(F)cc1Oc1ccc2cc(C#N)ccc2c1Cl`, which EC50 [1] is on record?
**A.** 0.00472 µM

**Q.** And the EC50 [2]?
**A.** 0.54 µM

**Q.** What about the EC50 [3] of the same compound?
**A.** 235 µM

**Q.** And the CC50 [4]?
**A.** 39.7 µM

**Q.** And the selectivity ratio [5]?
**A.** 8410

**Q.** For `Cc1cc(S(N)(=O)=O)ccc1NC(=O)COc1ccc(F)cc1Oc1c(C)cc2ccccc2c1Cl`, which EC50 [1] is on record?
**A.** 0.198 µM

**Q.** What about the EC50 [2] of the same compound?
**A.** 1.39 µM

**Q.** And the EC50 [3]?
**A.** 18.8 µM

**Q.** And the CC50 [4]?
**A.** 55.6 µM

**Q.** What about the selectivity ratio [5] of the same compound?
**A.** 280

**Q.** With `Cc1cc(S(N)(=O)=O)ccc1NC(=O)COc1ccc(F)cc1Oc1ccc2cccc(F)c2c1` as the compound, how does the EC50 [1] read?
**A.** 0.0924 µM

**Q.** And the EC50 [2]?
**A.** 1.45 µM

**Q.** What about the EC50 [3] of the same compound?
**A.** 66.3 µM

**Q.** What about the CC50 [4] of the same compound?
**A.** 171 µM

**Q.** What about the selectivity ratio [5] of the same compound?
**A.** 1850

**Q.** Which EC50 [1] does the source give for `Cc1cc(S(N)(=O)=O)ccc1NC(=O)COc1ccc(Cl)cc1Oc1c(C)cc2ccccc2c1Cl` here?
**A.** 0.0731 µM

**Q.** And the EC50 [2]?
**A.** 1.07 µM

**Q.** What about the EC50 [3] of the same compound?
**A.** 3 µM

**Q.** And the CC50 [4]?
**A.** 42.6 µM

**Q.** And the selectivity ratio [5]?
**A.** 583

**Q.** For `Cc1cc(S(N)(=O)=O)ccc1NC(=O)COc1ccc(Cl)cc1Oc1cc2ccccc2cc1C`, which EC50 [1] is on record?
**A.** 0.0584 µM

**Q.** What about the EC50 [2] of the same compound?
**A.** 0.76 µM

**Q.** What about the EC50 [3] of the same compound?
**A.** 20.7 µM

**Q.** What about the CC50 [4] of the same compound?
**A.** 76.7 µM

**Q.** And the selectivity ratio [5]?
**A.** 1310

**Q.** Which results are given for `Cc1cc(S(N)(=O)=O)ccc1NC(=O)COc1ccc(Cl)cc1C(=O)c1cc(Cl)cc(C#N)c1`?
**A.** EC50 [1]: 0.00068 µM; EC50 [2]: 0.00138 µM; EC50 [3]: 2.18 µM; CC50 [4]: > 386 µM; selectivity ratio [5]: > 567000

**Q.** Which results are given for `Cc1cn([C@H]2C[C@H](N=[N+]=[N-])[C@@H](CO)O2)c(=O)[nH]c1=O` [ZIDOVUDINE]?
**A.** EC50 [1]: 0.0106 µM; EC50 [2]: 0.00812 µM; EC50 [3]: 0.129 µM; CC50 [4]: 5600 µM; selectivity ratio [5]: 529000
